# Shown are actives, neighbours in structure and some others; about 11% of the full set was active somewhere.
# mHtt clearance: compounds clearing mutant huntingtin protein; HeLa Exon1htt(103Q)mCFP, aggregate imaging; zero = plate's median compound well; inhibition, % at 1.5 µM; 47,000 tested, 0.42% active;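 active = inhibition of aggregate fluorescence above about 70%, also judged a hit by eye on the cell image, limit read from the data, passing the limit was not always enough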;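 also: cells exposed to compound for three days before fixation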
# SF1 activator: activates the human nuclear receptor SF-1; CHO-K1 Gal4-SF-1 LBD luciferase reporter; % increase over DMSO SF-1-specific signal; activation, % at 10 µM; Q13285; 65,000 tested, 1.9% active;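 active = activation above the mean activation of all tested compounds plus 3 SD, cut at about 50% in these data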
# Target sequence (Q13285 whole entry, looked up, the tested form may be a part): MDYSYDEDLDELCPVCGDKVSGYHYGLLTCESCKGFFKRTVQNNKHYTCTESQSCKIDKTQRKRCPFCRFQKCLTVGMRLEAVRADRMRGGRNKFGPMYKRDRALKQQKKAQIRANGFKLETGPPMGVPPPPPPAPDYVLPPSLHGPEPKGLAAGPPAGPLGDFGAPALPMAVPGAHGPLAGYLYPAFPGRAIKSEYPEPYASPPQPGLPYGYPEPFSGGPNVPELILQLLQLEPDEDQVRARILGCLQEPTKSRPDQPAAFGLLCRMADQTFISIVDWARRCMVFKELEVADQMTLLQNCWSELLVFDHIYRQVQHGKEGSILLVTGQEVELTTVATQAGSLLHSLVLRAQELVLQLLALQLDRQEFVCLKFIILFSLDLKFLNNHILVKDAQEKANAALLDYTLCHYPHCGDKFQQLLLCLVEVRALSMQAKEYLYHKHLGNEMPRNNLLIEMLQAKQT
#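 System: CHO-K1 cells with Gal4–hSF-1 LBD chimera plus Gal4-driven luciferase; quantity: 4,000 CHO-K1 cells per well; compound: one dose, 10 µM compound, 1% DMSO; times: 20 h compound treatment, 37 °C; measured by: SteadyLite luciferase luminescence; read-out: percent activation versus DMSO; benchmarks: DMSO and mock-transfected background; replicates: one test per compound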
# M1 antagonist: antagonists of rat M1 muscarinic receptor | AID 628 | 64,000 tested, 3.4% active | B-score at 10 µM | P08482 | CHO-M1 cells, Fluo-4 calcium, ACh EC80 antagonist mode; active compounds read low;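 active = calcium fluorescence response, raw or row-and-column corrected B-score, differing from the plate sample mean either way at a set confidence level, mostly lower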
# D1 allo mod: D1 dopamine receptor (human) allosteric modulation; B-score at 10 µM; 58,000 tested, 5.9% active; P21728; HEK293 D1, CRE-luciferase, dopamine EC30 potentiation; actives deviate in either direction;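 active = luminescence count or its row- and column-corrected plate score outside the 99.7% band of the plate's sample wells, on either side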
# M1 agonist: agonists of M1 muscarinic receptor | CHO-M1 cells, Fluo-4 calcium fluorescence, agonist mode; active compounds read high | B-score at 10 µM | 64,000 tested, 3% active;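 active = fluorescence rise, raw or as B-score row- and column-corrected plate score, outside the 99.7% band of its plate's samples, either direction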
# RORa activator: activators of human nuclear receptor RORA | AID 560 | 65,000 tested, 1.5% active | CHO-K1 Gal4-RORA LBD luciferase reporter, luminescence; percent increase over mock-subtracted basal signal | activation, % at 10 µM | P35398;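 active = activation above the mean of all tested compounds plus 3 SD, cut at about 49% in these data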;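 also: 0% = DMSO-treated RORA cells and 100% = added signal equal to DMSO minus mock-transfected cells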
# Starred values were filed as active, the others as inactive; ? = inconclusive; · = no result shown.
SMILES,mHtt clearance,SF1 activator,M1 antagonist,D1 allo mod,M1 agonist,RORa activator
Cc1cccn2c(=O)c3cc(C#N)c(=NC(=O)c4ccncc4)n(Cc4ccco4)c3nc12,·,1,0.011,0.19,6.6*,24
COc1ccccc1OCC(O)Cn1c(=N)n(Cc2ccccc2)c2ccccc21 (centres undefined),-45,-11,0.0072,-4.7*,0.19,3
COc1ccc(-c2csc(N3CCOCC3)n2)cc1OC,15,10,0.047,13*,0.58,61*
CCOC(=O)c1ccc(NS(=O)(=O)c2cccc3nsnc23)cc1,-12,-13,0.02,2.5,-0.026,-8
CCN(Cc1cc2cc(OC)ccc2[nH]c1=O)C(=O)Cc1ccc(OC)cc1,13,-10,0.83,1,-0.58,31
Cc1nnc(-n2ncc(C#N)c2N)c2nn(-c3ccccc3F)c(C)c12,15,·,·,·,·,·
CC1CCCN(c2ccc(C(=O)NCC3CCCO3)cn2)C1 (centres undefined),-19,58*,-1.9,0.17,0.31,28
CN(C)c1ccc(NC(=O)Nc2cccc(Cl)c2)cc1,-36,64*,-1.8,·,0.18,3
O=C(O)c1ccc2c(c1)C(=O)N(c1cc(C(=O)O)ccc1Br)C2=O,·,-1,·,-5.4,·,8
CN(C)c1nc(SCC#N)nc(N(C)C)n1,72*,16,0.091,2.1,-1.6,-4
CCNc1nc(-c2ccc(Cl)cc2)cs1,·,16,-0.019,0.045,-0.17,50*
O=C(CSc1ccc2ccccc2n1)N1CCC(c2noc3ccc(F)cc23)CC1,36,·,·,·,·,·
COc1cccc(NC(=O)CSCc2n[nH]c(=O)[nH]2)c1,-18,6,-0.34,0.93,0.66,-12
c1cncc(Nc2nc(-c3cccs3)cs2)c1,·,76*,0.26,3,-1.4,59*
Cc1nc(Nc2ccncc2)c2oc3ccccc3c2n1,·,8,-2.9*,1.1,22*,-10
Cc1ccnc(NC(=O)c2cc(S(=O)(=O)N3CCCCC3)ccc2Cl)c1,·,0,-0.19,0.59,-0.36,-2
O=C(COc1ccccc1Cl)Nc1ccc(Cl)cn1,·,74*,·,-1.5,·,62*
O=S(=O)(NCCCN1CCN(c2ccccc2F)CC1)c1cccc2cccnc12,·,5,0.63,-2.9*,-1.5,4
CN(C)S(=O)(=O)c1ccc2c(c1)c(=O)c(C(=O)N1CCOCC1)cn2C,11,-8,0.88,0.47,0.57,-6
COc1ccc(OC)c(NC(=O)CSc2nnc(N)s2)c1,-20,10,-0.051,·,0.0018,-12
Cc1ccc(C2=Nc3ccccc3NC(C)(c3ccc(C)o3)C2)o1 (centres undefined),·,106*,-0.024,0.16,0.57,53*
Cc1ccc2nc(-c3cccnc3)oc2c1,1,33,0.24,-0.89,0.26,50*
O=C(CCc1ccccc1)Nc1ccc(Cl)cn1,?,60*,-0.2,1.1,-0.49,38
CC1CCN(CCCNC(=O)c2cc3c(=O)n(C)c4ccccc4c3n2C)CC1,4,-3,1.8,0.86,0.048,23
O=C(c1cc2ccccc2o1)N1CCN=C1SCc1cccnc1,·,13,-0.1,-1.8*,-0.87,5
SMILES,mHtt clearance,SF1 activator,M1 antagonist,D1 allo mod,M1 agonist,RORa activator
CN(C)CCN1C(=O)C(=O)/C(=C(/O)c2ccc(OCc3ccccc3)cc2)C1c1ccncc1 (centres undefined),·,13,0.58,1.9,-0.65,-24
CC(C)c1nnc(NC(=O)Cn2nc(-c3ccc4c(c3)OCCO4)ccc2=O)s1,41,1,-0.22,0.79,0.019,4
O=C(Cc1ccc(S(=O)(=O)N2CCOCC2)s1)NCC1CCCCC1,0,17,0.19,-7*,-1.2,13
CCCCc1nc(NCC2CCCO2)c(C#N)c2c1COC(C)(C)C2 (centres undefined),-28,-8,-0.16,·,0.25,19
c1ccc(CN2CCC3(CC2)Nc2ccccc2CO3)cc1,-36,10,-2.8*,-1.2,17*,-10
CCn1nnc(NC(=O)c2cccc(-c3cc4ccccc4oc3=O)c2)n1,-40,55*,-0.14,1.1,0.74,20
CC1CCN(c2nc3ccccc3nc2C(C#N)C(=O)OC2CCCCC2)CC1 (centres undefined),33,-11,1.5*,-0.44,3.2,-17
Cc1ccc(S(=O)(=O)c2cc3c(=O)n4ccccc4nc3n(CC3CCCO3)c2=N)cc1C (centres undefined),·,36,-0.055,10*,0.46,-7
Cc1ccc(OCC(=O)OCC(=O)c2c(N)n(C)c(=O)n(C)c2=O)cc1C,-52,·,·,·,·,·
COc1cc(N2CCCC2)c(OC)cc1/C=c1/sc2nc3ccccc3n2c1=O,?,54*,0.27,0.13,13*,9
CCOC(=O)c1[nH]c2ccc(OCC)cc2c1NC(=O)CN1CCC2(CC1)OCCO2,·,-1,-0.51,0.25,0.038,0
O=C(CCCCCN1C(=O)CCC1=O)NCc1ccccc1,17,-17,2.1*,1.1,-1.3,-5
O=C(OCc1nnc(-c2ccccc2)o1)c1cc(S(=O)(=O)N2CCOCC2)c(Cl)cc1Cl,-56,-2,1.5,1.3,-1.1,-1
COCCn1cnnc1SCC(=O)c1ccc(S(=O)(=O)N2CCCC2)cc1,·,9,0.026,0.38,0.31,13
O=C(CSc1ncccn1)Nc1ccccc1,·,2,1.9*,·,1.2,32
Cc1cc(OCC(=O)Nc2ccncc2)ccc1Br,28,-6,-1.8,-3.3*,5.4,6
Cc1[nH]nc(N=CC2=C(O)CC(C)(C)CC2=O)c1-c1ccc(Cl)cc1,32,31,-0.32,0.27,-0.51,83*
CCOc1ccc2nc(SCC#N)c(C#N)cc2c1,-31,41,-0.23,-0.0021,0.61,34
CN=c1scc(C)n1/N=C/c1ccc2c(c1)OCO2,50,12,-0.11,-3.2*,0.8,-22
CC1CCN(Cc2nc3c(c(=O)n(C)c(=O)n3C)n2Cc2c(F)cccc2Cl)CC1,-86,1,0.38,0.56,0.02,-12
Cc1nnc(SCCn2c(N3CCC(Cc4ccccc4)CC3)nc3c2c(=O)[nH]c(=O)n3C)s1,·,0,-0.76,0.42,-0.62,31
O=C(CCCn1c(=O)oc2ccccc21)N1CCc2ccccc2C1,41,6,0.33,1,1.3,8
O=C1CC(N(Cc2ccco2)C(=O)Nc2ccc(F)cc2)C(=O)N1c1ccc(F)cc1 (centres undefined),·,-14,0.45,-0.25,0.62,-28
CCOC(=O)C1=C(C)NC2=C(C(=O)CC(C)(C)C2)C1c1cccc(C)n1 (centres undefined),·,-4,0.9,0.81,0.98,-19
CCC(CO)Nc1ncnc2c1cnn2-c1ccc(OC)cc1 (centres undefined),-18,101*,0.12,-3,0.17,61*
SMILES,mHtt clearance,SF1 activator,M1 antagonist,D1 allo mod,M1 agonist,RORa activator
CCOC(=O)C1CCCN(C/C(O)=C(\C#N)c2nc(-c3ccccc3)cs2)C1 (centres undefined),-4,17,-0.21,-0.13,11*,33
Cc1cccc(C)c1NC(=O)Cn1c(=O)n(CCCC(=O)NCc2ccco2)c(=O)c2sccc21,-32,-3,2.1,-0.41,0.27,27
COc1ccccc1N1CCN(c2nc3ccccc3nc2C(C#N)C(=O)OC(C)C)CC1 (centres undefined),12,-24,-1.6,-0.76,1.1,40
O=C(CCCSc1nc2ccccc2[nH]1)NC1=NCCS1,·,-12,1.7*,·,1.3,-4
CC(=NC1CCCCC1)C1=C(O)c2ccccc2C1=O,·,24,-0.18,-0.47,-0.021,88*
Cc1nc(N2CCC(C)CC2)c2c(C)c(C(=O)O)sc2n1,80*,15,-0.13,0.022,0.071,18

# Assay outcomes (PubChem BioAssay)
